# The M2OR odorant receptor database
# Target: T1, OR5P3 (Homo sapiens) (UniProt Q8WZ94)
# T1 sequence (whole entry): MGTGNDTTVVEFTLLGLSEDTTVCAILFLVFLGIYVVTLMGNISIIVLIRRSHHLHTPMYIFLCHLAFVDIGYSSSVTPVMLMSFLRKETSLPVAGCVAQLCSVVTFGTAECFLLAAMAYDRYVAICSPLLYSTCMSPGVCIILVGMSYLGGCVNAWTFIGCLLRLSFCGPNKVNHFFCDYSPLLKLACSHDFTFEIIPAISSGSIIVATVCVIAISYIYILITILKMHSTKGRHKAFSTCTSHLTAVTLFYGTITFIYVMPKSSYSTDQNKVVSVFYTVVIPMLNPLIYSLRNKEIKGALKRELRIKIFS
# Conditions: stereoisomer not certain
# In short: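 Transient luciferase assays in mammalian cell lines were common, though methods varied by source. The values come from published papers and their supplementary material, with extra details from the original authors when needed. Responsive refers to a measured signal the original authors judged statistically different from baseline, and non-responsive (inactive) to the remainder.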
# 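Also: active if original authors judged signal statistically different from baseline.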
row,SMILES,odorant receptor agonist call
1,CCCCCC(=O)CC,inactive
2,C=CCOC(=O)CCCCCC,inactive
3,CCCCC(C)=O,inactive
4,CCCCC(=O)O,inactive
5,CCCCCCCC(=O)[O-].[H+],inactive
6,CCCCCCCCCC(=O)[O-].[H+],inactive
7,CCCCCC=O,inactive
8,O=C1Cc2ccccc2O1,inactive
9,CC12CCC(CC1=O)C2(C)C (stereo not given),inactive
10,O=C(c1ccccc1)c1ccccc1,inactive
11,CCCCCCCCO,inactive
12,CC(C)=CCCC(C)CCO (stereo not given),inactive
13,CCCCCO,inactive
14,CCCCCCC(C)=O,inactive
15,CCCCCCCCC(=O)O,inactive
16,CCCCCCCCCCO,inactive
17,CCCC(C)=O,inactive
18,c1ccccc1,inactive
19,O=c1ccc2ccccc2o1,active
20,CCC(C(=O)O)c1ccccc1 (stereo not given),inactive
21,CCCCCCC(=O)[O-].[H+],inactive
22,CCCCCOC(=O)CCCCC,inactive
23,CCCCCCCCS,inactive
24,CCC(=O)O,inactive
25,CCCCCCCC(C)=O,inactive
26,CC(=O)Oc1ccccc1,inactive
27,CCCCCC1=C(C)CCC1=O,inactive
28,CC(=O)OCC=C(C)C,inactive
29,CCOC(=O)C(C)C,inactive
30,CCCC(=O)C(C)=O,inactive
